Assay results from article PMC3282045 (Biochemistry, 2012).
Positions count from the first letter of the chain named. Names may count otherwise. Values belong to the molecule of their own block, whether it stands above or below them.

Columns and labels:
[1] = molecular target: T1, human sulfite oxidase (HSO, human SO) (Homo sapiens, UniProt P51687); assay: stopped-flow heme reduction; type: biochemical; conditions: read-out: Kd^sulfite; pH 8.5, 25 °C, anaerobic, no cyt c
T1 sequence (P51687 80-545): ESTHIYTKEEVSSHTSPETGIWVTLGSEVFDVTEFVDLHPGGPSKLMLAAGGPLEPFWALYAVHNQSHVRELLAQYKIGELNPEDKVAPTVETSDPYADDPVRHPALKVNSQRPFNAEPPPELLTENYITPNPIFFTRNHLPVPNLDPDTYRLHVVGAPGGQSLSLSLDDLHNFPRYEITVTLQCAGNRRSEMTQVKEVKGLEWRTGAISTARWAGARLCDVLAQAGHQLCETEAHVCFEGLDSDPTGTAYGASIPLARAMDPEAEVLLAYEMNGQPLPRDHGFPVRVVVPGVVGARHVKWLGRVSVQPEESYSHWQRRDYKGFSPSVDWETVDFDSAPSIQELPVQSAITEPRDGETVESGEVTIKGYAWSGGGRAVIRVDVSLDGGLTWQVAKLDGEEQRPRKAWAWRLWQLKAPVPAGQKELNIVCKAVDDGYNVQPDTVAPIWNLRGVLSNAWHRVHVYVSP
How it was run: (§1)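 Recombinant enzyme expressed in E. coli TP1000 and purified. Anaerobic stopped-flow at 25 °C (dead-time <1.5 ms, 10 mm path), with argon-sparged solutions prepared in an anaerobic chamber. Enzyme at 0.3–0.8 μM was mixed with varied sulfite, no cyt c. Heme Soret change followed at 425 or 430 nm. Traces were fitted to single or double exponentials for kobs, then kobs versus sulfite fitted hyperbolically for kred and Kd.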

[2] = molecular target: T2, human sulfite oxidase (HSO, human SO) (Homo sapiens, UniProt P51687, R529Q); assay: stopped-flow heme reduction; type: biochemical; conditions: read-out: Kd^sulfite; pH 8.5, 25 °C, anaerobic, no cyt c
T2 sequence (P51687 80-545 R529Q): T1 sequence (P51687 80-545) with R450Q
How it was run: as §1

[3] = molecular target: T3, chicken sulfite oxidase (CSO, recombinant chicken SO) (Gallus gallus, UniProt P07850); assay: steady-state cytochrome c reduction at […] nm; type: biochemical; conditions: read-out: Km^sulfite; pH 8.5, 25 °C, horse heart cyt c
T3 sequence (P07850 1-459): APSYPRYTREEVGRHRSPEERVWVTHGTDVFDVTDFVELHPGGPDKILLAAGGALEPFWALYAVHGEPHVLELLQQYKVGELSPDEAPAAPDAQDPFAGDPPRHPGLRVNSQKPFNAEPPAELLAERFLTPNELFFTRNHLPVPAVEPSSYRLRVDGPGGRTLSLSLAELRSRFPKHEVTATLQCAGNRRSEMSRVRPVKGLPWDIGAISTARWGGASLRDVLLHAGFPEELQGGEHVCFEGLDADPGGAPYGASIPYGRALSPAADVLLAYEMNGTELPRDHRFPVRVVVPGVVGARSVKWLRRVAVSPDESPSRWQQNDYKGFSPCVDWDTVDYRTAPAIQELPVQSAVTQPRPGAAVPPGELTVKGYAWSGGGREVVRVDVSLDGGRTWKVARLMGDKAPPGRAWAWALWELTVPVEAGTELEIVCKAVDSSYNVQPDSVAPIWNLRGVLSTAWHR

[4] = molecular target: T4, human sulfite oxidase (HSO, human SO) (Homo sapiens, UniProt P51687, R529M); assay: stopped-flow heme reduction; type: biochemical; conditions: read-out: Kd^sulfite; pH 8.5, 25 °C, anaerobic, no cyt c
T4 sequence (P51687 80-545 R529M): T1 sequence (P51687 80-545) with R450M
How it was run: as §1

purified protein [5] = substrate: O=S(O)O; assay: purified protein; type: biochemical, Homo sapiens; conditions: pH 8.5, 25 °C, horse heart cyt c
purified protein [6] = substrate: O=[N+]([O-])O; assay: purified protein; type: biochemical, Homo sapiens; conditions: pH 8.5, 25 °C, anaerobic, dithionite-reduced methyl viologen

Kd [1]: 6.72 µM
Kd [2]: 227 µM
Km [3]: 8.53 µM
Kd [4]: 73.4 µM
Molecule: O=S(O)O [sulfite]

B1: human sulfite oxidase (HSO, human SO) (Homo sapiens; V531M) (protein)
chain: T1 sequence (P51687 80-545) with V452M
Km (purified protein [5]): 3.54 µM
kcat (purified protein [5]): 15.8 s⁻¹

B2: human sulfite oxidase (HSO, human SO) (Homo sapiens) (protein)
chain: T1 sequence (P51687 80-545)
Km (purified protein [5]): 8.25 µM
kcat (purified protein [5]): 26.9 s⁻¹
Km (purified protein [6]): 43000 µM
kcat (purified protein [6]): < 0.1 s⁻¹

B3: human sulfite oxidase (HSO, human SO) (Homo sapiens; Y400N) (protein)
chain: T1 sequence (P51687 80-545) with Y321N
Km (purified protein [5]): 850 µM
kcat (purified protein [5]): 16.91 s⁻¹

B4: human sulfite oxidase (HSO, human SO) (Homo sapiens; R529M/Y400N) (protein)
chain: T1 sequence (P51687 80-545) with Y321N, R450M
Km (purified protein [5]): 42990 µM
kcat (purified protein [5]): 1.42 s⁻¹
